Data set [1] concerns Pseudomonas aeruginosa. The experiment in a line: Synergistic bactericidal activity against Pseudomonas aeruginosa ATCC 27853 at 35:1 compound to doxycycline ratio after 48 hrs by resazurin dye based microdilution broth checkerboard method. The class given is functional. The conditions noted are these: ATCC 27853, 48 h, read-out: MBC99.9. In a few lines:
(§1)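 Checkerboard broth microdilution of drug pairs in tryptic soy broth on mid-log cultures (OD 0.5), 48 h at 37 °C. Growth read by resazurin (pink growth, blue no growth). MBC is blue retained over 4 h, CFU plating where needed. ΣFIC = C_A/MIC_A + C_B/MIC_B, taken at the growth/no-growth interface wells; ΣFIC <0.5 counts as synergy.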
On the technique in general: Resazurin is reduced to fluorescent resorufin, in cell work by metabolically active cells.

Data set [2] is described as follows: Solubility of the compound in water at 10 mg after 24 hrs by HPLC based shake flask method. Type of data set: physicochemical.
Data set [3] concerns Vero. In words: Cytotoxicity against African green monkey Vero cells after 72 hrs by MTT assay. The class given is cell-based, Chlorocebus sabaeus. As to conditions: Chlorocebus sabaeus, Vero, 72 h; read-out: IC50. In a few lines:
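Vero (ATCC CCL-81) cells in Eagle's MEM with 10% FBS and penicillin-streptomycin, in 96-well plates. Serial dilutions from 0.78 to 200 μg/mL. Tunicamycin, colistin or tobramycin as controls on each plate. Viability by MTT, giving IC50.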
For orientation: Formazan colour is commonly taken as a measure of viable cells.

The test system of data set [4] is Acinetobacter baumannii. In words: Potentiation of doxycycline-induced antimicrobial activity against Acinetobacter baumannii ATCC 19606 at 0.40 ug/ml in presence of 0.05 ug/ml doxycycline by microdilution broth checkerboard method. The class given is functional, ATCC 19606 = CIP 70.34 = JCM 6841. The essentials: (§2)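 A. baumannii ATCC 19606 in a broth microdilution checkerboard with doxycycline, 96 concentration combinations. ΣFIC = C_A/MIC_A + C_B/MIC_B, taken for wells at the growth/no-growth interface; ΣFIC <0.5 counts as synergy.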
Background: Dilution methods test growth across graded concentrations, often in twofold steps.

Data set [5] has as its system Acinetobacter baumannii. In words: Potentiation of doxycycline-induced antimicrobial activity against Acinetobacter baumannii ATCC 19606 at 1.56 ug/ml in presence of 0.025 ug/ml doxycycline by microdilution broth checkerboard method. Type of data set: functional, ATCC 19606 = CIP 70.34 = JCM 6841. In a few lines: as §2
Data set [6] concerns Klebsiella pneumoniae. The experiment in a line: Synergistic antibacterial activity against Klebsiella pneumoniae ATCC 8047 at 2:1 compound to doxycycline ratio after 48 hrs by resazurin dye based microdilution broth checkerboard method. Type of data set: functional. As to conditions: ATCC 8047, 48 h. The essentials: (§3)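 Microdilution broth checkerboard of the compound combined with doxycycline, using the resazurin broth method (48 h, 37 °C, blue = no growth). ΣFIC = C_A/MIC_A + C_B/MIC_B, taken at the growth–no growth interface wells; ΣFIC below 0.5 is scored as synergy. MBC for the fixed-ratio combinations read as the 4 h resazurin endpoint.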

The subject of data set [7] is Acinetobacter baumannii. The experiment in a line: Synergistic antibacterial activity against Acinetobacter baumannii ATCC 19606 infected in C57BL/6 mouse assessed as survival rate at compound to doxycycline ratio of 35:1 at 60 mg/kg, ip administered as single dose measured for 5 days (reference value: <20%). Type of data set: functional. As to conditions: ATCC 19606 = CIP 70.34 = JCM 6841, ip, 120 h. In a few lines:
(§4)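 C57BL/6 mice (n = 5 per group; 4 untreated controls) infected intraperitoneally with A. baumannii ATCC19606 grown at 37 °C and collected by centrifugation, at a dose giving 75% death. Single intraperitoneal dose (2 to 60 mg/kg) given 1 h after infection. Mice monitored for 5 days, with death as the end point; survival rate recorded.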

The subject of data set [8] is Acinetobacter baumannii. The experiment in a line: Synergistic antibacterial activity against Acinetobacter baumannii ATCC 19606 infected in C57BL/6 mouse assessed as increase in survival rate at compound to doxycycline ratio of 35:1 administered ip as single dose measured for 5 days. The class given is functional. As to conditions: ATCC 19606 = CIP 70.34 = JCM 6841, ip, 120 h. In a few lines:
as §4

Data set [9] concerns Acinetobacter baumannii. The experiment in a line: Synergistic antibacterial activity against Acinetobacter baumannii ATCC 19606 at 2:1 compound to doxycycline ratio after 48 hrs by resazurin dye based microdilution broth checkerboard method. The class given is functional. As to conditions: ATCC 19606 = CIP 70.34 = JCM 6841, 48 h. In a few lines: as §1
The subject of data set [10] is Klebsiella pneumoniae. The experiment in a line: Synergistic antibacterial activity against Klebsiella pneumoniae ATCC 8047 at 60:1 compound to doxycycline ratio after 48 hrs by resazurin dye based microdilution broth checkerboard method. Type of data set: functional. The conditions noted are these: ATCC 8047, 48 h. The essentials: as §1
The test system of data set [11] is Escherichia coli. In words: Synergistic bactericidal activity against Escherichia coli ATCC 10798 at 35:1 compound to doxycycline ratio after 48 hrs by resazurin dye based microdilution broth checkerboard method. The class given is functional. As to conditions: ATCC 10798, 48 h, read-out: MBC99.9. In a few lines:
as §1

Data set [12] relates to Escherichia coli. In words: Synergistic antibacterial activity against Escherichia coli ATCC 10798 at 60:1 compound to doxycycline ratio after 48 hrs by resazurin dye based microdilution broth checkerboard method. Type of data set: functional. As to conditions: ATCC 10798, 48 h. The essentials:
as §1

The subject of data set [13] is Acinetobacter baumannii. The experiment in a line: Synergistic bactericidal activity against multidrug-resistant Acinetobacter baumannii ATCC […] at 60:1 compound to doxycycline ratio […] by resazurin dye based microdilution broth checkerboard method. Type of data set: functional. As to conditions: read-out: MBC99.9.
Data set [14] has as its system Klebsiella pneumoniae. In words: Growth inhibition of Klebsiella pneumoniae ATCC 8047 after 48 hrs by resazurin dye based microdilution method. As to conditions: ATCC 8047, 48 h. The class given is functional. In a few lines: (§5)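 Broth microdilution in tryptic soy broth. Mid-log cultures (OD600 0.5) treated with serial dilutions from a DMSO stock (1 mg per 100 μL) for 48 h at 37 °C. Resazurin (stock 0.02%) then added for 1 h at 37 °C. MIC is the lowest concentration staying blue; MBC is blue retained over 4 h (99.9% kill), with CFU plating when needed.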

The test system of data set [15] is Escherichia coli. The experiment in a line: Synergistic bactericidal activity against Escherichia coli ATCC 10798 at 2:1 compound to doxycycline ratio after 48 hrs by resazurin dye based microdilution broth checkerboard method. Type of data set: functional. The conditions noted are these: ATCC 10798, 48 h, read-out: MBC99.9. In a few lines: as §1
Data set [16] concerns Acinetobacter baumannii. The experiment in a line: Growth inhibition of multidrug-resistant Acinetobacter baumannii ATCC BAA 18002 after 48 hrs by resazurin dye based broth microdilution method. The conditions noted are these: ATCC BAA 18002, 48 h. The class given is functional. The essentials: as §5
The subject of data set [17] is Acinetobacter baumannii. In words: Potentiation of doxycycline-induced antimicrobial activity against Acinetobacter baumannii ATCC 19606 at 0.2 ug/ml in presence of 0.025 ug/ml doxycycline by microdilution broth checkerboard method. Type of data set: functional, ATCC 19606 = CIP 70.34 = JCM 6841. The essentials: as §2
Data set [18] deals with Acinetobacter baumannii. The experiment in a line: Synergistic antibacterial activity against Acinetobacter baumannii ATCC 19606 at 35:1 compound to doxycycline ratio after 48 hrs by resazurin dye based microdilution broth checkerboard method. As to conditions: ATCC 19606 = CIP 70.34 = JCM 6841, 48 h. The class given is functional. The essentials: as §3
The test system of data set [19] is Staphylococcus aureus. The experiment in a line: Growth inhibition of Staphylococcus aureus ATCC 25923 after 48 hrs by resazurin dye based microdilution method. Type of data set: functional. As to conditions: ATCC 25923, 48 h. The essentials: as §5
Data set [20] concerns Acinetobacter baumannii. In words: Potentiation of doxycycline-induced antimicrobial activity against Acinetobacter baumannii ATCC 19606 at 0.20 ug/ml in presence of 0.05 ug/ml doxycycline by microdilution broth checkerboard method. Type of data set: functional, ATCC 19606 = CIP 70.34 = JCM 6841. In a few lines:
as §2

Data set [21] is described as follows: Protein binding in rat plasma at 500 to 5000 ng/ml after 4 hrs by LC/MS analysis. The class given is ADME, cell-free. In a few lines: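 Equilibrium dialysis (MWCO 6000–8000) of Sprague-Dawley rat plasma (lithium heparin) spiked at 500 and 5000 ng/mL, in duplicate, against isotonic phosphate buffer pH 7.4. 4 h at 37 °C, about 100 rpm. Methanol with internal standard, LC-MS. Free fraction = buffer/plasma concentration; reported as % bound. Verapamil as reference.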

Data set [22] deals with Klebsiella pneumoniae. In words: Synergistic bactericidal activity against Klebsiella pneumoniae ATCC 8047 at 35:1 compound to doxycycline ratio after 48 hrs by resazurin dye based microdilution broth checkerboard method. The class given is functional. The conditions noted are these: ATCC 8047, 48 h, read-out: MBC99.9. The essentials: as §3
The test system of data set [23] is Klebsiella pneumoniae. In words: Synergistic bactericidal activity against Klebsiella pneumoniae ATCC 8047 at 60:1 compound to doxycycline ratio after 48 hrs by resazurin dye based microdilution broth checkerboard method. Type of data set: functional. The conditions noted are these: ATCC 8047, 48 h, read-out: MBC99.9. The essentials: as §1

In brackets after ≈: the same amount, converted by molar mass.

The source of these data is ChEMBL document CHEMBL4177542, “A New Combination of a Pleuromutilin Derivative and Doxycycline for Treatment of Multidrug-Resistant Acinetobacter baumannii” (J Med Chem, 2017).

As a reminder, the IC50 is the concentration that inhibits the measured activity by half. One may read the MIC as the least concentration at which growth counts as inhibited. A word on the ED50: it is the dose that gives a 50% effect, or the effect in half of the subjects. In the case of `C=C[C@]1(C)C[C@@H](OC(=O)CSC(C)(C)CNC(=O)[C@H](N)C(C)C)[C@]2(C)[C@H](C)CC[C@]3(CC[C@@H](O)[C@H]32)[C@@H](C)[C@@H]1O`, the MBC amounted to 25 µg/mL in data set [1]; 1.56 µg/mL in data set [11]; 6.25 µg/mL in [13]; 1.56 µg/mL in [15]; 1.56 µg/mL in [22]; 3.25 µg/mL in [23]. Moreover, the solubility result in data set [2] is on record as “Soluble”. Besides, the IC50 in data set [3] stood at 45.3 µg/mL (≈ 79.9 µM). Besides, the “fractional inhibitory concentration index (FICI)” value in data set [4] turned out to be 0.31; in [5], 0.38; in data set [17], 0.16; in data set [20] it was 0.28. Moreover, the MIC was 0.78 µg/mL in data set [6]; 0.5 µg/mL in [9]; 1.56 µg/mL in [10]; 0.25 µg/mL in [12]; under 6.25 µg/mL in data set [14]; 6.25 µg/mL (≈ 11 µM) in [16]. Besides, the MIC is 0.4 µg/mL in data set [18] and 12.5 µg/mL (≈ 22.1 µM) in [19]. In addition, the survival at 60 mg/kg in data set [7] was 100%. The ED50 in data set [8] was under 2 mg/kg. The same molecule displayed a PPB in data set [21] of 76.9%.
